From the RNAGym collection of RNA variant scans (doi:10.1126/science.aae0568)
Fewer inactive variants are shown than the library holds.

B1: tRNA (parent)
chain: GUUCCGUUGGCGUAAUGGUAACGCGUCUCCCUCCUAAGGAGAAGACUGCGGGUUCGAGUCCCGUACGGAACG

Variants of: B1
Test: yeast fitness relative to wild type (ratio to wild type); higher = fitter; tRNA-Arg(CCU), competitive growth, 37 C, YPD
Method in brief: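 Variants of the tRNA-Arg(CCU) gene, chemically synthesised with a 3% per-site mutation rate at 69 sites, were placed at the native genomic locus in Saccharomyces cerevisiae. The pooled strains were competed in YPD at 37°C for 24 hours in six parallel replicates. Gene amplicons from the start population and from each end population were read by 100-nucleotide paired-end sequencing. Darwinian fitness relative to wild type came from changes in genotype frequencies; genotypes needed ≥ 100 starting reads, and estimates < 0.5 were set to 0.5.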

Variant | yeast fitness
C27U U32C C46G | 0.765
U28A A45G A69C | ≤ 0.5
C27A G39C A57U A70U | ≤ 0.5
C27G U54C | ≤ 0.5
C27G G58A | 0.698
C27U A45G U64A | 0.553
C27G C31G A43C | 0.545
C27G A42U | 0.721
U26C C46U G51A | 0.64
C27A A36U A37U G48C C61U | ≤ 0.5
U28A C34U G41C G51A U53A U59C A70U | ≤ 0.5
U26A U35G A37U A70G | ≤ 0.5
C27A C31U | 0.941
C27G U28A A65U | ≤ 0.5
C27G A36C | ≤ 0.5
U26A U28C C30G C62A | ≤ 0.5
C27A A45U G52A | ≤ 0.5
C27U A45G U53C | 0.544
U28C C34U | 0.71
U28C A57C | 0.586
C27A C31A G52A G58C | ≤ 0.5
C27U A65C | 1.02
C27U A65G | 0.975
U26G G67C | 0.644

Variant | yeast fitness
C27G C34G A37U | ≤ 0.5
C27G U47C A70U | 0.545
U26C A43G | 1.01
U26C A43C | 0.952
U28A C33G A36U A40G A70G | ≤ 0.5
U26C C46U C62U | 0.718
U28A C30G U59C | ≤ 0.5
C27G C29A C61U | ≤ 0.5
C27A G52C | 0.562
U28C A42U A43G | 0.597
C27G A45C C49U G52A U59C | 0.6
U28A C55G C62U | ≤ 0.5
C27U G44C G58C | 0.655
U26C C62A | 0.762
U26C C46A U47G G50A | 0.541
C27U A42U A43U U47C | 0.577
C27U G51C C55A A65C | ≤ 0.5
C27G C62U A65U | 0.554
C27U C62G | 0.669
C27G U32G A42C C66U | ≤ 0.5
U28A C30U A37C G41C | 0.542
U26A G68C A69G | 0.572
C27U C30G | 0.624
C27A C33G G39A C49G | ≤ 0.5

Variant | yeast fitness
C27U A45U G52A | 0.63
C27G A36C G44A | ≤ 0.5
U26G C33G G50C | ≤ 0.5
C27G U28A C61U A65U A70U | ≤ 0.5
C27A G44C | 0.782
C27A C66G A70C | ≤ 0.5
C27A G39C C46A | ≤ 0.5
U28A C31U | 0.7
U28A U32G C55G | 0.505
C27U C55U G67C | 0.572
U26C A45G | 0.966
C27U U47A G68C | ≤ 0.5
C27U G41A | 0.939
C27A A37U C49U C55U C60G A65C | ≤ 0.5
U26G G50C A57G | 0.529
C27U C31U G52C U59G | ≤ 0.5
C27G A37G U64A | ≤ 0.5
U26G A36G | 0.914
C27U G48A | 1.1
U28A C30U A57G | 0.651
C27A A37U A70U | 0.548
U28A U35A | 0.584
C27G C33U | 0.592
C27G A65C A70C | 0.53

Variant | yeast fitness
U28A C33G C49G G50U | ≤ 0.5
U26C A36U | 0.608
C27A A36C A42U | ≤ 0.5
C27G C61U A69U | 0.532
C27U C46U G48A A70C | 0.669
U26C C29G A43U | ≤ 0.5
C27A G68C | 0.893
C27U A43U | 1.06
U26G U28A A43G C49U C61U G67A | ≤ 0.5
C27U C29G | 0.58
C27G A45U | 0.656
C27G U59C C66G | ≤ 0.5
U26C A45G A69U | 0.647
U28C A70U | 0.87
U26C G50A | 0.932
C27G U32A U54G | ≤ 0.5
C27U A36G | 0.85
U26G C29A | 0.578
C27A G38C | 0.609
U28A C31A G44A | 0.568
U26C A36U A45U G52C A57U | ≤ 0.5
U26C C34U | 0.716
C27G C30G | ≤ 0.5
U28A C30G A36C | ≤ 0.5

Variant | yeast fitness
C27U U35G A40C A57C G67U | 0.612
U26C A40G C66U | 0.563
C27G G44C A45G | 0.53
C27G U28G A36G U64C | ≤ 0.5
C27A G58C | 1.13
U26G A37C G38A A42G G44C A45G C49U A65U | ≤ 0.5
U26C C27U C62U | 0.754
C27G A45C G58C | 0.644
C27U A37G C55U | ≤ 0.5
C27U G41C A65C | 0.588
C27G C31G G68A | ≤ 0.5
U26C C60G | 0.642
C27A C31G G44C | ≤ 0.5
C27G C30U G67A A70G | ≤ 0.5
C27U C30U A42C C55U A70G | ≤ 0.5
U26C A43U G50A G68A | ≤ 0.5
U28A C31G G48A G51C C55G | 0.523
U26G G52A | 0.816
C27U C31A U53A | ≤ 0.5
C27G A37C A57C | ≤ 0.5
C27G C49U A65C | ≤ 0.5
C27U C34U A69U | 0.528
C27U G41C U53A C62U | ≤ 0.5
C27G A42U G48A | ≤ 0.5

Variant | yeast fitness
C27G G44C U47C | ≤ 0.5
U26A U32C U53A | ≤ 0.5
C27U U28G C31A G58C | ≤ 0.5
C27U U28A A37G C49U A57C G58C | 0.683
C27A U59C A69U | 0.713
C27U C29G C31A | ≤ 0.5
U26C C61U | 0.956
C27U U47C G68A | 0.672
C27A G39C C55G A70C | ≤ 0.5
C27G G44C | 0.569
C27A A40G C61G | 0.614
C27U C31G A40G | ≤ 0.5
C27A U32G G51A G56C A70G | ≤ 0.5
U26C G41C C61G A69C | ≤ 0.5
U28A G50U | 0.622
C27U G44A | 0.887
C27U U35C | 0.754
C27U C33G C34G G44A G50A G52A | 0.558
U26C A42G | 1.08
C27A U32A U59C | ≤ 0.5
C27A C30G G41C C61G C62U A69U | 0.557
U26C A36C A45G U54C | ≤ 0.5
U28C C31U G50C C55U C60G G63A C66U | ≤ 0.5
U28A G63A | 0.849

Variant | yeast fitness
C27U G48C A57C | ≤ 0.5
C27A C31G U54C | 0.744
C27U U53C G63A | ≤ 0.5
U28C A42G | 0.913
U28C G38C A45U G68A A69C | ≤ 0.5
C27U U28C C49U U54A A57C U59C | 0.706
U28C C49G | 0.909
C27G C34U A43C A57U G58A C62G | ≤ 0.5
C27A C61G C66U A69U | ≤ 0.5
C27U C34U U47C U53G A69U | ≤ 0.5
U26C C33G A45G | ≤ 0.5
C27U C49G | 0.916
C27U C33A A37U A57G | ≤ 0.5
U28C A40U C55A | ≤ 0.5
U26C C30G G67C | ≤ 0.5
C27G U64C | 0.693
U26C G48C G52C A57C G58A | ≤ 0.5
C27U C55U A70U | 0.504
C27A G39A A57G | ≤ 0.5
U28A C30U | 0.667
C27G U28A C30G C31U C60A A70C | ≤ 0.5
U28C G38C | 0.579
U26C A45G C55A C66U | 0.701
